What all share (format): cell-based
Assay [1] addresses T1, Transient receptor potential cation channel subfamily M member 2 (Homo sapiens, UniProt O94759). Put plainly: Inhibition of human TRPM2 expressed in HEK293 cells assessed as reduction in ADPR-induced channel currents treated extracellularly after 60 secs by whole cell patch clamp electrophysiology method. In outline: (§1)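 Tetracycline-inducible HEK293 stably expressing human TRPM2 (1 µg/mL tetracycline), whole-cell patch clamp at room temperature. ECS (mM): 145 NaCl, 5.6 KCl, 2 MgCl2, 1.2 CaCl2, 10 HEPES, pH 7.2. ICS contained 500 µM ADPR (pH 7.3). Compound was added to ECS. Held at 0 mV with 500 ms ramps from -100 to 100 mV every 5 s. IC50 came from concentration–response curves; mean ± SEM from at least five cells.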
On the technique in general: Patch clamp records ionic current or voltage across a cell membrane.

Assay [2] has as its system Transient receptor potential cation channel subfamily M member 2 (Homo sapiens), O94759 [H995A]. Description: Inhibition of human TRPM2 H995A mutant expressed in HEK293 cells assessed as reduction in ADPR-induced channel currents at 30 uM treated extracellularly after 50 to 200 secs by whole cell patch clamp electrophysiology method.
Assay [3] addresses T1, Transient receptor potential cation channel subfamily M member 2. Description: Inhibition of human TRPM2 expressed in HEK293 cells assessed as reduction in ADPR-induced channel currents at 3 uM treated extracellularly after 60 secs by whole cell patch clamp electrophysiology method relative to control. In outline: as §1
The target of assay [4] is T2, Transient receptor potential cation channel subfamily M member 8 (Homo sapiens, UniProt Q7Z2W7). Description: Inhibition of human TRPM8 expressed in HEK293 cells assessed as reduction in menthol-induced channel currents at 30 uM treated extracellularly after 60 secs by whole cell patch clamp electrophysiology method relative to control. In outline: (§2)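 HEK293 were transiently transfected with human TRPM8 (pcDNA4/TO) plus GFP using Lipofectamine 2000 and recorded 24–48 h later by whole-cell patch clamp. TRPM8 was activated by 1 mM menthol in ECS. Compound at 30 µM was placed in ECS or ICS, with 0.1 mM 2-APB as reference inhibitor. Mean peak currents reported as mean ± SEM, n = 5.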
Target sequence in this assay (Q7Z2W7 whole entry, looked up): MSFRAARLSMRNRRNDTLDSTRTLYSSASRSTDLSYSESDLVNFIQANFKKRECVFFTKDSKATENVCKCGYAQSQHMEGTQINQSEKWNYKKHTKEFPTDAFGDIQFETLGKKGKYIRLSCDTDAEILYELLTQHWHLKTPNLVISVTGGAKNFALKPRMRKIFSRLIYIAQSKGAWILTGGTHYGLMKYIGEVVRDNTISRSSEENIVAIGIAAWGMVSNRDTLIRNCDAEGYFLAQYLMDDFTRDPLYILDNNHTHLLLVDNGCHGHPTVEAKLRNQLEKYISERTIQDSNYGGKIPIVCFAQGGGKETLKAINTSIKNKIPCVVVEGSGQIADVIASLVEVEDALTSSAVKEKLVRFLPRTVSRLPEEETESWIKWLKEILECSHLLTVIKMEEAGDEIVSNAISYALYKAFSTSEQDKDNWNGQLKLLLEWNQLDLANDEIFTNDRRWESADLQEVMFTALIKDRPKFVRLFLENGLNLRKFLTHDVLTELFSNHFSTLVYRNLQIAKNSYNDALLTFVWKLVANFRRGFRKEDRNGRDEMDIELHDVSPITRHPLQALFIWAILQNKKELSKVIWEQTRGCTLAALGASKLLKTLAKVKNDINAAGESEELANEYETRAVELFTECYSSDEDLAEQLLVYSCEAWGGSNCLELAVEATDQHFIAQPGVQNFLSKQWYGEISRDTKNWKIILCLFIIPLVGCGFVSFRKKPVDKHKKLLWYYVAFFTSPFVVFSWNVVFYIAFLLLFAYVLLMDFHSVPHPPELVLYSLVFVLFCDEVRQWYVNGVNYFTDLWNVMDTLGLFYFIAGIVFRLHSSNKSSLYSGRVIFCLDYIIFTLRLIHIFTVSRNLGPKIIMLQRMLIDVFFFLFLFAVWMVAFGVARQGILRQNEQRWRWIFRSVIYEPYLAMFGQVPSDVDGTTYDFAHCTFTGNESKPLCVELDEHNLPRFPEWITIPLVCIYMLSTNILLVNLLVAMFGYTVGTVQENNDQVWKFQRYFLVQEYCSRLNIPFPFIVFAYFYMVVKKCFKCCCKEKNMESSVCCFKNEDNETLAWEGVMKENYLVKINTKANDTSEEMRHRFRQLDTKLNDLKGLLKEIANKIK

For assay [5], the target named is T2, Transient receptor potential cation channel subfamily M member 8. Description: Inhibition of human TRPM8 expressed in HEK293 cells assessed as reduction in menthol-induced channel currents at 30 uM treated intracellularly via pipette after 60 secs by whole cell patch clamp electrophysiology method. In outline: as §2
Target sequence in this assay (Q7Z2W7 whole entry, looked up): as above
Assay [6] addresses T1, Transient receptor potential cation channel subfamily M member 2. Description: Inhibition of human TRPM2 expressed in HEK293 cells assessed as reduction in ADPR-induced channel currents at 30 uM treated extracellularly after 60 secs by whole cell patch clamp electrophysiology method relative to control. In outline:
as §1

Assay [7] has the same target. Put plainly: Inhibition of human TRPM2 expressed in HEK293 cells assessed as reduction in H2O2-induced intracellular calcium flux at 30 uM after 30 mins by Fluo3-AM dye based fluorescence imaging assay. (In general: Calcium flux is commonly read through the fluorescence of an indicator in the cells.)
In assay [8] the target is T2, Transient receptor potential cation channel subfamily M member 8. Put plainly: Inhibition of human TRPM8 expressed in HEK293 cells assessed as reduction in H2O2-induced intracellular calcium flux after 30 mins by Fluo4-AM dye based fluorescence assay.
Target sequence in this assay (Q7Z2W7 whole entry): as the sequence (Q7Z2W7 whole entry, looked up) above
Assay [9] addresses T1, Transient receptor potential cation channel subfamily M member 2. Put plainly: Inhibition of human TRPM2 expressed in HEK293 cells assessed as reduction in ADPR-induced channel currents at 30 to 1000 uM treated intracellularly after 60 secs by whole cell patch clamp electrophysiology method. In outline:
(§3)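 Human TRPM2 in tetracycline-inducible HEK293, recorded by whole-cell patch clamp at room temperature. Compound at 30 µM or 1 mM was added to the pipette ICS together with 500 µM ADPR; the ICS (mM) was 147 NaCl, 1 EGTA, 1 MgCl2, 24 HEPES, pH 7.3. Ramps ran from -100 to 100 mV every 5 s from a 0 mV hold, with leak subtraction from the first three ramps.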

Assay [10] has the same target. Description: Inhibition of human TRPM2 expressed in HEK293 cells assessed as reduction in ADPR-induced channel currents at 30 to 1000 uM treated simultaneously after 60 secs by whole cell patch clamp electrophysiology method. In outline:
as §3

For assay [11], the system named is Transient receptor potential cation channel subfamily M member 2 (Homo sapiens), O94759 [D964A]. Put plainly: Inhibition of human TRPM2 D964A mutant expressed in HEK293 cells assessed as reduction in ADPR-induced channel currents at 30 uM treated extracellularly after 50 to 200 secs by whole cell patch clamp electrophysiology method relative to control.

Activity calls are given as the source filed them. No cut-off for these calls is given here.

The text below walks through data of ChEMBL document CHEMBL4152243, “Design, synthesis and biological activities of 2,3-dihydroquinazolin-4(1H)-one derivatives as TRPM2 inhibitors” (Eur J Med Chem, 2018).

T1 sequence (O94759 whole entry): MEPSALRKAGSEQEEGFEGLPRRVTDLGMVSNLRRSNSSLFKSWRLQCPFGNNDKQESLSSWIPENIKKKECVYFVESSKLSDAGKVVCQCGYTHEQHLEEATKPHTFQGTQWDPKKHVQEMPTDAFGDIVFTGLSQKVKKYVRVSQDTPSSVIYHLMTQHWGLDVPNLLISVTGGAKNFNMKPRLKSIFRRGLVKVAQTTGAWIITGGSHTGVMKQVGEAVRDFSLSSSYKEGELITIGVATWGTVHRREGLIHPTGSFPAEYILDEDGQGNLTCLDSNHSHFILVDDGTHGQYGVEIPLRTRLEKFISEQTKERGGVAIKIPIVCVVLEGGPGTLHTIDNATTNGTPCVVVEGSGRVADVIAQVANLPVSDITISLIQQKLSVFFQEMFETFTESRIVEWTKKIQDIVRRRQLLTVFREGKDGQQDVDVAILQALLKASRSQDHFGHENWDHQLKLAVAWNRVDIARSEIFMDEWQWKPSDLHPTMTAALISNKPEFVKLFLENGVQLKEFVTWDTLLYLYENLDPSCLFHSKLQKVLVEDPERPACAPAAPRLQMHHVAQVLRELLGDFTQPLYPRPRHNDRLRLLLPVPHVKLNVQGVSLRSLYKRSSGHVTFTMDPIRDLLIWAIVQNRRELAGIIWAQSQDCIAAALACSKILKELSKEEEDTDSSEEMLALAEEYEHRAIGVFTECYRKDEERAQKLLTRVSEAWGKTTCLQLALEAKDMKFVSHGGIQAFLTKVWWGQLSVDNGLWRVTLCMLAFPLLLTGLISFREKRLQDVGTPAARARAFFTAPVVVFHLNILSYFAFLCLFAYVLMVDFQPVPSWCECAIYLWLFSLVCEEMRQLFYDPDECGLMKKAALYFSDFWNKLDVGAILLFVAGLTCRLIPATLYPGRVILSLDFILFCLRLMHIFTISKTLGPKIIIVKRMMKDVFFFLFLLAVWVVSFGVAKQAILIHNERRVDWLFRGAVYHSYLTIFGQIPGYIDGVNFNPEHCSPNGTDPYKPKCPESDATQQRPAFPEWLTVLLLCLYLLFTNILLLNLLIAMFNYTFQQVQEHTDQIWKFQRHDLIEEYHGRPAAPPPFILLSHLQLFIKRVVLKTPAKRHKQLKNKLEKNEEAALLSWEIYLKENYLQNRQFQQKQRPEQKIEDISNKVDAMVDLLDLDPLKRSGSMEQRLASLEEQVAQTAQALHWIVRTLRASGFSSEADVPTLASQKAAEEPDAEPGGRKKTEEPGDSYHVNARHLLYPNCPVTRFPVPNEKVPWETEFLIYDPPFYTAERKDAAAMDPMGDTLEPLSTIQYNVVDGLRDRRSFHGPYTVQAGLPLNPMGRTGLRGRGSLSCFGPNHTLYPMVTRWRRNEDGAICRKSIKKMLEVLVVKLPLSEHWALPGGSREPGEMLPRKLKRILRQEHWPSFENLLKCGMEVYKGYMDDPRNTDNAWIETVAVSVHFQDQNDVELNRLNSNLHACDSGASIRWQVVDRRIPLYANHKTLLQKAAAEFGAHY
Transient receptor potential cation channel subfamily M member 2 (Homo sapiens), O94759 [H995A], sequence (O94759 whole entry H995A): as the sequence (O94759 whole entry) above, with H995A counted along it
Transient receptor potential cation channel subfamily M member 2 (Homo sapiens), O94759 [D964A], sequence (O94759 whole entry D964A): as the sequence (O94759 whole entry) above, with D964A counted along it

In general, IC50 refers to the midpoint of a concentration-inhibition curve. Broadly, the inhibition is the relative decrease from the control value, in per cent. In the case of `Cc1cc(Br)cc2c1NC(c1c[nH]nc1-c1cccc3ccccc13)NC2=O` (stereo not given), the IC50 in assay [1] was determined as 3.7 µM. For the same compound, the inhibition result in assay [2], in assay [4] and in assay [5] was “inactive” each time. Besides, the inhibition in assay [3] was 48.7%.
For `Cc1cc(Cl)cc2c1N[C@H](c1c[nH]nc1-c1ccccc1)NC2=O`, the inhibition entry in assay [6] is “Active”.
On the same count and under the same terms, with `Cc1cc(Cl)cc2c1NC(c1c[nH]nc1-c1ccc(-c3ccccc3)cc1)NC2=O` (stereo not given) the figure was 17%.
As for `O=c1[nH]c(SCc2ccncc2)nc2ccccc12`, the inhibition entry in [7] is “Active”.
Turning to `O=c1[nH]c(-c2c[nH]nc2-c2ccccc2)nc2ccc(Cl)cc12`, in assay [7], the inhibition entry was “Active”.
Regarding `O=C1NC(c2c[nH]nc2-c2cccc3ccccc23)Nc2c(I)cc(Cl)cc21` (stereo not given), the inhibition in [3] is 19.9%.
In the case of `O=C1NC(c2c[nH]nc2-c2ccccc2)Nc2c(I)cc(I)cc21` (stereo not given), the inhibition entry in assay [7] is “Active”.
As for `O=C1NC(c2c[nH]nc2-c2ccccc2)Nc2ccc(F)cc21` (stereo not given), the inhibition in assay [6] came to 34.8%.
Turning to `Cc1cc(C)c2nc(-c3c[nH]nc3-c3ccccc3)[nH]c(=O)c2c1`, the inhibition entry in assay [7] was “Active”.
On the same count and under the same terms, with `O=C1NC(c2c[nH]nc2-c2ccccc2)Nc2c(Cl)cc(Cl)cc21` (stereo not given) the entry was “Active”.
On to `Cc1cccc2c(=O)[nH]c(-c3c[nH]nc3-c3ccccc3)nc12`, for which the inhibition in assay [6] was 21.2%.
`Cc1cc(Cl)cc2c(=O)[nH]c(-c3c[nH]nc3-c3ccccc3)nc12`: in [7], the inhibition result is “Active”.
Turning to `Cc1cc(I)cc2c1NC(c1c[nH]nc1-c1ccccc1)NC2=O` (stereo not given), the inhibition entry in assay [7] is “Active”.
Take `O=C1NC(c2c[nH]nc2-c2ccccc2)Nc2c(F)cc(F)cc21` (stereo not given): the inhibition in assay [6] worked out at 37.2%.
Turning to `Cc1cccc2c1C(=O)NC(c1c[nH]nc1-c1ccccc1)N2` (stereo not given), the inhibition result in assay [7] is “Active”.
As to `Cc1cc(Cl)cc2c1NC(c1c[nH]nc1-c1cccc3ccccc13)NC2=O` (stereo not given), the inhibition was found to be 90.2% in [6] and 50.9% in assay [3]. In [1], the IC50 stood at 4 µM. The inhibition entry in assay [4] and in assay [5] was “inactive” each time.
For the compound `Cc1cc(Cl)cc2c1NC(c1c[nH]nc1-c1ccc(Br)cc1)NC2=O` (stereo not given), the inhibition in assay [6] was determined as 51%.
In the case of `O=c1[nH]c(-c2c[nH]nc2-c2ccccc2)nc2ncccc12`, the inhibition entry in assay [7] is “Active”.
Turning to `COc1cc(Br)cc2c1NC(c1c[nH]nc1-c1ccccc1)NC2=O` (stereo not given), the inhibition in assay [6] amounted to 50.4%.
Still for that read-out and setting: with `O=C1NC(c2c[nH]nc2-c2ccccc2)Nc2ccc(Cl)cc21` (stereo not given) the figure was 27.9%.
`O=C1NC(c2c[nH]nc2-c2ccccc2)Nc2cc(Br)ccc21` (stereo not given): the inhibition entry in assay [7] is “Active”.
In the case of `Cc1cc(F)cc2c1NC(c1c[nH]nc1-c1ccccc1)NC2=O` (stereo not given), the inhibition in [6] was 42.7%.
`O=C1NC(c2c[nH]nc2-c2ccc(Cl)cc2)Nc2ccccc21` (stereo not given): the inhibition result in assay [7] is “Active”.
Same read-out and setting: as for `O=C1NC(c2c[nH]nc2-c2ccccc2)Nc2cccc(Cl)c21` (stereo not given), the entry is “Active”.
Take `Cc1cccc2c1NC(c1c[nH]nc1-c1ccccc1)NC2=O` (stereo not given): the inhibition in assay [6] was 39.2%.
For the compound `Cc1cc(C)c2c(c1)C(=O)NC(c1c[nH]nc1-c1ccccc1)N2` (stereo not given), the inhibition in [6] was 60.5%.
Still for that read-out and setting: with `Cc1cc(Cl)cc2c1N[C@@H](c1c[nH]nc1-c1ccccc1)NC2=O` the entry was “Active”.
Take `O=C1NC(c2c[nH]nc2-c2ccccc2)Nc2c(Br)cc(Br)cc21` (stereo not given): in assay [7], the inhibition result is “Active”.
As for `O=C1NC(c2c[nH]nc2-c2ccccc2)Nc2c(Br)cc(F)cc21` (stereo not given), the inhibition result in assay [7] is “Active”.
The same measure, in the same setting: as for `Cc1cc(Br)c2c(c1)C(=O)NC(c1c[nH]nc1-c1ccccc1)N2` (stereo not given), the entry is “Active”.
For the compound `CCCCCc1ccc(/C=C/C(=O)Nc2ccccc2C(=O)O)cc1`, the results for the inhibition in assay [6] and in assay [3] were 89.1% and 75.9%, respectively. Moreover, the half-inhibitory concentration (IC50) in assay [1] came out at 0.32 µM; in [8] it was 3.9 µM.
Regarding `O=C1NC(c2c[nH]nc2-c2ccccc2)Nc2c1cccc2[N+](=O)[O-]` (stereo not given), the inhibition result in assay [7] was “Active”.
For `Cc1cc(Br)cc2c1NC(c1c[nH]nc1-c1ccc([N+](=O)[O-])cc1)NC2=O` (stereo not given), in assay [3], the inhibition came out at 42.1%.
On to `O=C1NC(c2cncn2Cc2ccc(Cl)cc2)Nc2ccccc21` (stereo not given), for which, in assay [7], the inhibition entry was “Active”.
Take `O=C1NC(c2c[nH]nc2-c2ccccc2)Nc2c(I)cc(Cl)cc21` (stereo not given): the values for the inhibition in assay [6] and in assay [3] were 89.4% and 39.6%, respectively.
For `Cc1cc(Cl)cc2c1NC(c1c[nH]nc1-c1ccccc1)NC2=O` (stereo not given), the inhibition amounted to 90.2% in assay [6], 46.4% in assay [3] and 27% in [4]. For the same compound, the IC50 in assay [1] is 5.1 µM. For the same compound, in assay [5], the inhibition entry was “Active”.
For the compound `O=C1NC(c2c[nH]nc2-c2ccccc2)Nc2c(Br)cccc21` (stereo not given), in assay [7], the inhibition entry was “Active”.
For the compound `Cc1cc(Br)cc2c1NC(c1c[nH]nc1-c1ccccc1)NC2=O` (stereo not given), the inhibition in assay [6] was found to be 92.8%; in assay [3], 50.1%; in [4] it was 19%. In addition, the IC50 in assay [1] came to 4.6 µM. Besides, the inhibition entry in assay [5] is “Active”.
Regarding `Cc1cc(Cl)cc2c1NC(c1cn[nH]c1)NC2=O` (stereo not given), the inhibition in assay [6] was found to be 16.9%.
As for `O=C1NC(c2c[nH]nc2-c2ccccc2)Nc2ccccc21` (stereo not given), the inhibition entry in assay [7] is “Active”. Also, the inhibition entry in assay [9] and in [10] was “inactive” throughout. The figures for the inhibition in assay [6], in assay [2] and in assay [11] were 55 to 68.1%, 4% and 40 to 50%, respectively.
With `O=C1NC(c2c[nH]nc2-c2ccc([N+](=O)[O-])cc2)Nc2c(I)cc(Cl)cc21` (stereo not given), the inhibition in assay [3] is 34.9%.
Regarding `Cc1cc(Cl)cc2c1NC(c1c[nH]nc1-c1ccc([N+](=O)[O-])cc1)NC2=O` (stereo not given), the results for the inhibition in assay [6] and in assay [3] were 90.4% and 43.4%, respectively.
As to `O=c1[nH]c(-c2c[nH]nc2-c2ccccc2)nc2ccccc12`, the inhibition in assay [6] came out at 28.7%.
On the same count and under the same terms, as for `Cc1cc(Cl)cc2c1NC(c1c[nH]nc1-c1ccc(Cl)cc1)NC2=O` (stereo not given), the figure is 10.3%.
Consider `O=C1NC(c2cc(-c3ccccc3)c[nH]2)Nc2ccccc21` (stereo not given), for which the inhibition result in assay [7] was “Active”.
As to `Cc1cc(Cl)cc2c1NC(c1c[nH]nc1-c1ccccc1Br)NC2=O` (stereo not given), the inhibition in assay [6] worked out at 17.9%.
Take `Nc1ncnc2c1ncn2[C@@H]1O[C@H](COP(=O)(O)O)[C@@H](O)[C@H]1O`: in assay [1], the inhibition entry was “Dose-dependent effect”. In [2], the inhibition entry was “inactive”. Moreover, the inhibition result in [11] is “Active”.
